Four compounds from ChEMBL document CHEMBL4270612, “Discovery of dual GyrB/ParE inhibitors active against Gram-negative bacteria” (Eur J Med Chem, 2018) can be followed below.

Values after ≈ are worked out from the molar mass of the structure shown.

DNA topoisomerase 4 subunit B, sequence (P20083 whole entry): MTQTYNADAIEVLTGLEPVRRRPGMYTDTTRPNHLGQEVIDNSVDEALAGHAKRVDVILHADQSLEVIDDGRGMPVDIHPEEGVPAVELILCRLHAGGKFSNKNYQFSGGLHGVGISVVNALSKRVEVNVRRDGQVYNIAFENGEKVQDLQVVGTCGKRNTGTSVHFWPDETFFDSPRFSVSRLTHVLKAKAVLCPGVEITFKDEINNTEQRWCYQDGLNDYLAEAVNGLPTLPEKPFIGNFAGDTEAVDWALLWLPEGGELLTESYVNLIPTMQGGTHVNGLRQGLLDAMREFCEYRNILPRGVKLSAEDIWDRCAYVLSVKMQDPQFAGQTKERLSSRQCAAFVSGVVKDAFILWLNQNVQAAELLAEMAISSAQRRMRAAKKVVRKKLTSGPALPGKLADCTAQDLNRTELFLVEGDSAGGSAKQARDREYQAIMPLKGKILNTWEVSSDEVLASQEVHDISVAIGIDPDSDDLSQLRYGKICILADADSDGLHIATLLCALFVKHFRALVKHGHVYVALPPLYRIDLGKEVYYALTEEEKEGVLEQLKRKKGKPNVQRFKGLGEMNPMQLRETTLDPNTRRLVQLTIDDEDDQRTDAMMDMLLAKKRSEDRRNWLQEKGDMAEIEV

One series concerns the target DNA gyrase subunit B (Escherichia coli, UniProt P0AES6). Kind of series: Inhibition of Escherichia coli GyrB (1 to 220 residues) expressed in Escherichia coli BL21(DE3).
Conditions: not given
The compound `CCNC(=O)Nc1cc(-c2nc(C(F)(F)F)cs2)c(-c2cc3ncccc3nc2N2CCN(C)CC2)cn1` displayed an IC50 of 3 nM.
The compound `CCNC(=O)Nc1cc(-c2nc(C(F)(F)F)cs2)c(-c2cc(C(=O)O)ccc2N2C3CCC2CN(C)C3)cn1` had an IC50 of 9 nM.

The next series concerns the target DNA topoisomerase 4 subunit B (Escherichia coli K-12, UniProt P20083). In words: Inhibition of Escherichia coli ParE.
Conditions: not given
As to `CCNC(=O)Nc1cc(-c2nc(C(F)(F)F)cs2)c(-c2cc3ncccc3nc2N2CCN(C)CC2)cn1`, the IC50 was 400 nM.
`CCNC(=O)Nc1cc(-c2nc(C(F)(F)F)cs2)c(-c2cc(C(=O)O)ccc2N2C3CCC2CN(C)C3)cn1` gave a half-inhibitory concentration (IC50) of 10 nM.

The test system of a further series is Pseudomonas aeruginosa. Kind of series: Antibacterial activity against Pseudomonas aeruginosa PAO1 after 24 hrs by broth microdilution method. Type of series: functional. To be noted: PAO1, 24 h. Put shortly: (§1)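 Broth microdilution per CLSI. Bacterial suspension adjusted to 1×10^6 CFU/mL in cation-adjusted Mueller–Hinton broth and mixed 1:1 with 2-fold serial compound dilutions. Final DMSO 2.5% v/v. Plates incubated at 35 °C with shaking at 140 rpm for 24 h.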
In turn, `CCNC(=O)Nc1cc(-c2nc(C(F)(F)F)cs2)c(-c2cc3ncccc3nc2N2CCN(C)CC2)cn1` came in with an MIC of over 100 µg/mL.
`CCNC(=O)Nc1cc(-c2nc(C(F)(F)F)cs2)c(-c2cc(C(=O)O)ccc2N2C3CCC2CN(C)C3)cn1`: the MIC is 9 µg/mL (≈ 16.1 µM).

In another series the test system is Pseudomonas aeruginosa. In words: Antibacterial activity against Pseudomonas aeruginosa harboring MexABCDXY deletion mutant after 24 hrs by broth microdilution method. It is filed as functional.
Conditions: not given
The procedure, abridged:
(§2)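 Broth microdilution per CLSI. Bacterial suspensions adjusted to 1×10^6 CFU/mL in cation-adjusted Mueller–Hinton broth, mixed 1:1 with 2-fold serial compound dilutions (final DMSO 2.5% v/v). Incubation 35 °C, 140 rpm, 24 h.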
Compound `CCNC(=O)Nc1cc(-c2nc(C(F)(F)F)cs2)c(-c2cc3ncccc3nc2N2CCN(C)CC2)cn1` showed an MIC of 1.08 µg/mL (≈ 1.99 µM).
On the same count and under the same terms, the result for `CCNC(=O)Nc1cc(-c2nc(C(F)(F)F)cs2)c(-c2cc(C(=O)O)ccc2N2C3CCC2CN(C)C3)cn1` reads 4.46 µg/mL (≈ 7.96 µM).

The next series relates to Escherichia coli. Kind of series: Antibacterial activity against Escherichia coli after 24 hrs by broth microdilution method. It is filed as functional.
Conditions: not given
The procedure, abridged:
as §1
Background: Broth dilution looks for growth in wells or tubes with falling amounts of substance.
`CCNC(=O)Nc1cc(-c2nc(C(F)(F)F)cs2)c(-c2cc3ncccc3nc2N2CCN(C)CC2)cn1` showed an MIC of 16.8 µg/mL (≈ 31 µM).
`CCNC(=O)Nc1cc(-c2nc(C(F)(F)F)cs2)c(-c2cc(C(=O)O)ccc2N2C3CCC2CN(C)C3)cn1` had an MIC of 9 µg/mL (≈ 16.1 µM).

The subject of another series is Escherichia coli. In words: Antibacterial activity against tolC deficient Escherichia coli after 24 hrs by broth microdilution method.
Conditions: not given
Type of series: functional. The procedure, abridged:
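Broth microdilution per CLSI guidelines. Inoculum adjusted to 1×10^6 CFU/mL in cation-adjusted Mueller–Hinton broth, added 1:1 to 2-fold serial compound dilutions; final DMSO 2.5% v/v. Plates incubated 35 °C, 140 rpm, 24 h.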
Regarding `CCNC(=O)Nc1cc(-c2nc(C(F)(F)F)cs2)c(-c2cc3ncccc3nc2N2CCN(C)CC2)cn1`, the MIC was found to be 1.08 µg/mL (≈ 1.99 µM).
In the case of `CCNC(=O)Nc1cc(-c2nc(C(F)(F)F)cs2)c(-c2cc(C(=O)O)ccc2N2C3CCC2CN(C)C3)cn1`, the MIC stood at 1.12 µg/mL (≈ 2 µM).

Test system in a further series: not listed separately
In words: Dissociation constant, acidic pKa of compound by pH metric method. Type of series: physicochemical.
Conditions: not given
Put shortly: (§3)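 Potentiometric (pH-metric) titration on an automated titrator, Gold Standard pH metric assay, run in triplicate.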
`CCNC(=O)Nc1cc(-c2nc(C(F)(F)F)cs2)c(-c2cc(C(=O)O)ccc2N2C3CCC2CN(C)C3)cn1` showed a pKa of 4.4.

Test system in another series: not listed separately
In words: Dissociation constant, basic pKa of compound by pH metric method.
Conditions: not given
Type of series: physicochemical. The procedure, abridged: as §3
In the case of `CCNC(=O)Nc1cc(-c2nc(C(F)(F)F)cs2)c(-c2cc(C(=O)O)ccc2N2C3CCC2CN(C)C3)cn1`, the pKa stood at 8.2.

Test system in another series: not listed separately
In words: Dissociation constant, pKa of compound by pH metric method.
Conditions: not given
It is filed as physicochemical. Put shortly: as §3
The compound `CCNC(=O)Nc1cc(-c2nc(C(F)(F)F)cs2)c(-c2cc3ncccc3nc2N2CCN(C)CC2)cn1` came in with a pKa of 7.4.

The next series deals with Acinetobacter baumannii. Kind of series: Antibacterial activity against Acinetobacter baumannii ARC3495 after 24 hrs by broth microdilution method. It is filed as functional. To be noted: ARC3495, 24 h. Put shortly:
as §1
For `CC(=O)NC[C@H]1CN(c2ccc(N3CCOCC3)c(F)c2)C(=O)O1` [LINEZOLID], the MIC was over 64 µg/mL.
Compound `CC(C)(O/N=C(\C(=O)N[C@@H]1C(=O)N2C(C(=O)[O-])=C(C[n+]3ccccc3)CS[C@H]12)c1csc(N)n1)C(=O)O` [CEFTAZIDIME] registered an MIC of over 32 µg/mL.

The subject of a further series is Klebsiella pneumoniae. In words: Antibacterial activity against Klebsiella pneumoniae ARC1865 after 24 hrs by broth microdilution method. To be noted: ARC1865, 24 h. It is filed as functional. The procedure, abridged:
as §1
In turn, `CC(=O)NC[C@H]1CN(c2ccc(N3CCOCC3)c(F)c2)C(=O)O1` [LINEZOLID] gave an MIC of over 64 µg/mL.
For `CC(C)(O/N=C(\C(=O)N[C@@H]1C(=O)N2C(C(=O)[O-])=C(C[n+]3ccccc3)CS[C@H]12)c1csc(N)n1)C(=O)O` [CEFTAZIDIME], the MIC stood at 0.25 µg/mL (≈ 0.457 µM).

A further series deals with Haemophilus influenzae. In words: Antibacterial activity against Haemophilus influenzae ATCC 49247 after 24 hrs by broth microdilution method. It is filed as functional. To be noted: ATCC 49247, 24 h. The procedure, abridged: as §1
On to `CC(=O)NC[C@H]1CN(c2ccc(N3CCOCC3)c(F)c2)C(=O)O1` [LINEZOLID], for which the MIC came out at 4 µg/mL (≈ 11.9 µM).
On to `CC(C)(O/N=C(\C(=O)N[C@@H]1C(=O)N2C(C(=O)[O-])=C(C[n+]3ccccc3)CS[C@H]12)c1csc(N)n1)C(=O)O` [CEFTAZIDIME], for which the MIC came to 0.25 µg/mL (≈ 0.457 µM).

A further series deals with Enterobacter cloacae. In words: Antibacterial activity against Enterobacter cloacae ARC3528 after 24 hrs by broth microdilution method. To be noted: ARC3528, 24 h. Type of series: functional. Put shortly:
as §1
With `CC(=O)NC[C@H]1CN(c2ccc(N3CCOCC3)c(F)c2)C(=O)O1` [LINEZOLID], the MIC is over 64 µg/mL.
`CC(C)(O/N=C(\C(=O)N[C@@H]1C(=O)N2C(C(=O)[O-])=C(C[n+]3ccccc3)CS[C@H]12)c1csc(N)n1)C(=O)O` [CEFTAZIDIME] had an MIC of over 32 µg/mL.

A further series has as its system Staphylococcus aureus. In words: Antibacterial activity against Staphylococcus aureus ATCC 29213 after 24 hrs by broth microdilution method. It is filed as functional. To be noted: ATCC 29213, 24 h. The procedure, abridged:
as §1
`CC(C)(O/N=C(\C(=O)N[C@@H]1C(=O)N2C(C(=O)[O-])=C(C[n+]3ccccc3)CS[C@H]12)c1csc(N)n1)C(=O)O` [CEFTAZIDIME] had an MIC of 16 µg/mL (≈ 29.3 µM).

For another series, the system named is Staphylococcus aureus. Kind of series: Antibacterial activity against Staphylococcus aureus ATCC 29213 after 24 hrs in presence of 2% human albumin by broth microdilution method. The settings on record: ATCC 29213, 24 h. It is filed as functional.
For the compound `CC(C)(O/N=C(\C(=O)N[C@@H]1C(=O)N2C(C(=O)[O-])=C(C[n+]3ccccc3)CS[C@H]12)c1csc(N)n1)C(=O)O` [CEFTAZIDIME], the MIC is 16 µg/mL.

For a further series, the system named is Staphylococcus aureus. In words: Antibacterial activity against methicillin-resistant Staphylococcus aureus FQ-R after 24 hrs by broth microdilution method. It is filed as functional.
Conditions: not given
The procedure, abridged:
as §2
The compound `CC(=O)NC[C@H]1CN(c2ccc(N3CCOCC3)c(F)c2)C(=O)O1` [LINEZOLID] had an MIC of 0.5 µg/mL (≈ 1.48 µM).
Consider `CC(C)(O/N=C(\C(=O)N[C@@H]1C(=O)N2C(C(=O)[O-])=C(C[n+]3ccccc3)CS[C@H]12)c1csc(N)n1)C(=O)O` [CEFTAZIDIME], for which the MIC was over 32 µg/mL.

The next series deals with Staphylococcus aureus. In words: Antibacterial activity against methicillin-resistant Staphylococcus aureus USA100 after 24 hrs by broth microdilution method. It is filed as functional. To be noted: USA100, 24 h. The procedure, abridged: as §2
The compound `CC(=O)NC[C@H]1CN(c2ccc(N3CCOCC3)c(F)c2)C(=O)O1` [LINEZOLID] came in with an MIC of 1 µg/mL (≈ 2.96 µM).
For `CC(C)(O/N=C(\C(=O)N[C@@H]1C(=O)N2C(C(=O)[O-])=C(C[n+]3ccccc3)CS[C@H]12)c1csc(N)n1)C(=O)O` [CEFTAZIDIME], the MIC was over 32 µg/mL.

For a further series, the system named is Streptococcus pyogenes. In words: Antibacterial activity against Streptococcus pyogenes ARC838 after 24 hrs by broth microdilution method. It is filed as functional. The settings on record: ARC838, 24 h. Put shortly: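 Broth microdilution per CLSI. Bacterial suspension adjusted to 1×10^6 CFU/mL in cation-adjusted Mueller–Hinton broth and mixed 1:1 with 2-fold serial compound dilutions. Plates incubated at 35 °C with shaking at 140 rpm for 24 h.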
`CC(=O)NC[C@H]1CN(c2ccc(N3CCOCC3)c(F)c2)C(=O)O1` [LINEZOLID] gave an MIC of 0.5 µg/mL (≈ 1.48 µM).

A further series concerns Streptococcus pneumoniae. Kind of series: Antibacterial activity against Streptococcus pneumoniae ATCC 49619 after 24 hrs by broth microdilution method. Type of series: functional. The settings on record: ATCC 49619, 24 h. The procedure, abridged: as §1
In the case of `CC(C)(O/N=C(\C(=O)N[C@@H]1C(=O)N2C(C(=O)[O-])=C(C[n+]3ccccc3)CS[C@H]12)c1csc(N)n1)C(=O)O` [CEFTAZIDIME], the MIC turned out to be 0.5 µg/mL (≈ 0.915 µM).

In another series the test system is Enterococcus faecalis. In words: Antibacterial activity against Enterococcus faecalis ATCC 29212 after 24 hrs by broth microdilution method. Type of series: functional. The settings on record: ATCC 29212, 24 h. Put shortly: as §1
`CC(C)(O/N=C(\C(=O)N[C@@H]1C(=O)N2C(C(=O)[O-])=C(C[n+]3ccccc3)CS[C@H]12)c1csc(N)n1)C(=O)O` [CEFTAZIDIME]: the MIC is over 32 µg/mL.

A further series deals with Candida albicans. Kind of series: Antifungal activity against Candida albicans ATCC 90028 after 24 hrs by broth microdilution method. The settings on record: ATCC 90028, 24 h. Type of series: functional.
`CC(=O)NC[C@H]1CN(c2ccc(N3CCOCC3)c(F)c2)C(=O)O1` [LINEZOLID]: the MIC is over 64 µg/mL.
Consider `CC(C)(O/N=C(\C(=O)N[C@@H]1C(=O)N2C(C(=O)[O-])=C(C[n+]3ccccc3)CS[C@H]12)c1csc(N)n1)C(=O)O` [CEFTAZIDIME], for which the MIC is over 32 µg/mL.

Test system in the next series: not listed separately
In words: Growth inhibition of human A549 cells. It is filed as cell-based.
Conditions: not given
Take `CCNC(=O)Nc1cc(-c2nc(C(F)(F)F)cs2)c(-c2cc3ncccc3nc2N2CCN(C)CC2)cn1`: the GI50 was over 50000 nM.
`CCNC(=O)Nc1cc(-c2nc(C(F)(F)F)cs2)c(-c2cc(C(=O)O)ccc2N2C3CCC2CN(C)C3)cn1` had a GI50 of over 25000 nM.

The term IC50 denotes the point on the concentration scale where inhibition reaches its midpoint. A low value points to greater potency in that assay. By pKa is commonly meant the pH at which an ionisable group is half protonated. One may read the GI50 as the concentration that inhibits growth by half. The low end stands for more potent growth inhibition, the high end for less potent growth inhibition.
